Only some compounds are listed: those with a hit (about 3.8% of all), similar ones and a draw of the others.
KCNK3 inh: human KCNK3 channel inhibition, primary screen. O14649. CHO-KCNK3 thallium flux, FluxOR fluorescence; stronger effect = lower value. B-score at 10 µM. hit rate 0.84% among 340,000. AID 602410;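 active = B-score under library mean minus 4 SD, starting fluorescence ratio at most library mean plus 5 SD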;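 note: more negative B-score means stronger inhibition of thallium flux through KCNK3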
Target sequence (O14649 whole entry, looked up): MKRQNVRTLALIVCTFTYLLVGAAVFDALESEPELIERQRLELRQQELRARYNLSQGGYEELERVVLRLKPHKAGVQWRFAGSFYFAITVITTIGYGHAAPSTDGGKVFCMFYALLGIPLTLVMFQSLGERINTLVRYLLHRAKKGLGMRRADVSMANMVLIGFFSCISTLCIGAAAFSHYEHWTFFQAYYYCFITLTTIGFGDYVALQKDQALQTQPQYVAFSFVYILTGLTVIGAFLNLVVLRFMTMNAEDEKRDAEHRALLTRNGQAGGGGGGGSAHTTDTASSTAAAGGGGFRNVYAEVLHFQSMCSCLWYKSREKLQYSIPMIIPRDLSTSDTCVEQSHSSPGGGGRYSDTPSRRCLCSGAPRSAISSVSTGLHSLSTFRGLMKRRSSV
KCNK9 block: inhibitors of human KCNK9 two-pore domain potassium channel | Q9NPC2 | B-score at 10 µM | hit rate 1.2% among 310,000 | AID 488922 | HEK293 KCNK9, FluxOR thallium flux fluorescence; stronger effect = lower value;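 active = ratio B-score over 3 SD below the library mean, with starting fluorescence within 5 SD of its mean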;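 note: negative B-score means less thallium flux so channel inhibition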
Target sequence (Q9NPC2 whole entry, looked up, the tested form may be a part): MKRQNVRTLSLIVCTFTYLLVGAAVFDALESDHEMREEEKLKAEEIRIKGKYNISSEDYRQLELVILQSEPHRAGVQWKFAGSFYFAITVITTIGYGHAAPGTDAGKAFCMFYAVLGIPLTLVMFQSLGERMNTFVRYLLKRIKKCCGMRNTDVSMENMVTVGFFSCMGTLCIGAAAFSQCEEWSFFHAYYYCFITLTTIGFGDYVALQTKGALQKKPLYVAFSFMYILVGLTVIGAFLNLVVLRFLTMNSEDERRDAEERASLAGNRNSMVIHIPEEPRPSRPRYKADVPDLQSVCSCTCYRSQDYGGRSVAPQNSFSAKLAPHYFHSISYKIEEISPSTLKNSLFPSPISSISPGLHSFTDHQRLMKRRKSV
hERG rescue: compounds protecting human hERG from proarrhythmic drug block. CHO-hERG, FluxOR thallium flux, dofetilide IC70 present. activation (rescue from dofetilide block), less the hit threshold, % at 10 µM. hit rate 0.51% among 310,000;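 active = activation above the mean of controls blocked by dofetilide plus 5 SD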;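 note: thallium influx through hERG after potassium depolarization seen as dye fluorescence rise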
Kir21 inh: blocks the mouse Kir2.1 inward-rectifier potassium channel; HEK293-Kir2.1, FluxOR thallium flux fluorescence; stronger effect = lower value; B-score at 10 µM; hit rate 0.85% among 310,000; P35561;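 active = fluorescence ratio B-score at or below minus 3 SD of library scores, with starting-brightness B-score within 2 SD, cut at about -4.2 in these data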;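 note: channel flux triggered by added potassium and thallium sulfate stimulus; B-score of peak minus minimum fluorescence over baseline after thallium stimulus; more negative B-score means stronger Kir2.1 block with less thallium influx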
KCNQ1 inh: human KCNQ1 channel inhibition; CHO-K1 KCNQ1, FluxOR thallium flux fluorescence; stronger effect = higher value; B-score at 10 µM; hit rate 1.3% among 310,000; AID 2642;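 active = compounds whose thallium flux B-score, printed positive for inhibition, exceeds three library SD while starting fluorescence stays within three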;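 note: channel opened by potassium depolarization with thallium stimulus after 20 min compound exposure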
KCNQ1 pot: potentiates or activates the human KCNQ1 potassium channel; hit rate 0.35% among 310,000; B-score at 10 µM; CHO-K1 KCNQ1, thallium flux FluxOR fluorescence; stronger effect = higher value; P51787;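 active = fluorescence ratio B-score, a plate-corrected score, at least three library SD, with initial intensity B-score within 5 SD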
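Assay system: CHO-K1 cells stably expressing KCNQ1. Medium: assay buffer for compound exposure, DMSO matched across wells. Timing: 37 °C overnight plating, 90-min dark dye load, 20-min compound pretreatment. Signal: kinetic FluxOR fluorescence, 10 s baseline plus 110 s post-stimulus.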
KCNQ1 inh valid: human KCNQ1 channel inhibition, validation assay; hit rate 93% among 1,600; inhibition, % at 10 µM; KCNQ1 cell line, FluxOR thallium flux fluorescence; AID 588353; shares compounds with KCNQ1 inh;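 active = primary screen active, with duplicate mean exceeding buffer control mean plus 3 SD of buffer wells, cut at about 28% in these data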;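 note: 0% = buffer control ratio and 100% = XE991 inhibitor control ratio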
CHO Tl flux: activity in parental CHO cells lacking KCNQ1. parental CHO-K1, FluxOR thallium flux fluorescence ratio; stronger effect = lower value; zero means no signal rise above baseline. shares compounds with KCNQ1 inh. fluorescence ratio (Tl flux) at 10 µM. hit rate 21% among 1,600;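 active = mean of duplicate thallium-flux fluorescence ratios in parental host cells more than 5 SD below the buffer control mean, cut at about 0.38 in these data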;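 note: ratio is peak minus minimum fluorescence divided by baseline fluorescence; actives read low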
KCNQ1 APC inh: blocks human KCNQ1 current in automated patch clamp | hit rate 20% among 490 | calls only at 10 µM | shares compounds with KCNQ1 inh | KCNQ1-CHO cells;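 active = KCNQ1 current drop exceeding 3 SD of negative control wells, seen in both duplicate runs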;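 note: steady state current during a 2 s step from -80 to +40 mV; negative values mean current inhibition and positive values mean potentiation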
KCNQ2 inh: selectivity of KCNQ1 inhibitors: inhibition of rat KCNQ2 channel. shares compounds with KCNQ1 inh. KCNQ2 cells, FluxOR thallium flux fluorescence. inhibition, % at 10 µM. hit rate 71% among 1,600. AID 651746;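 active = mean percent inhibition of the KCNQ2 thallium signal more than 5 SD above the buffer-only control wells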;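 note: KCNQ2 expressed in CHO cells; 0% = buffer control wells and 100% = XE-991 inhibitor control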
KCNQ1 KCNE1 spec: selectivity of KCNQ1 inhibitors: inhibition of human KCNQ1/KCNE1 channel | shares compounds with KCNQ1 inh | KCNQ1/KCNE1 cells, FluxOR thallium flux fluorescence | inhibition, % at 10 µM | hit rate 77% among 1,600;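 active = mean percent inhibition of duplicate wells above the buffer-only control mean plus 3 SD of those controls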;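 note: 0% = buffer only wells and 100% = XE-991 inhibitor control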
The depositor's hits bear a star; i = inactive; nt = no result given; + = active, no number.

SMILES | KCNK3 inh | KCNK9 block | hERG rescue | Kir21 inh | KCNQ1 inh | KCNQ1 pot | KCNQ1 inh valid | CHO Tl flux | KCNQ2 inh | KCNQ1 KCNE1 spec | others
O=C(NC1CCCCCC1)C(=S)NC1CCCCC1 | i | i | -9 | -0.15 | i | i | nt | nt | nt | nt
CCN(C(=O)Cn1ccc(C(F)(F)F)n1)c1c(N)n(Cc2ccccc2)c(=O)[nH]c1=O | i | nt | nt | nt | nt | nt | nt | nt | nt | nt
COc1ccccc1N1CCN(CCc2n[nH]c(=S)n2-c2ccccc2)CC1 | i | i | -7 | -1.3 | i | i | nt | nt | nt | nt
CCc1noc(C)c1C(=O)N1CCCSC1=Nc1ccccc1C(C)C | i | i | -9 | -1.9 | 6* | i | 84* | 0.39 | 106%* | 104%*
Cc1cccc(NC(=O)CSc2nc3ccccc3nc2N2CCCCC2)c1 | i | i | -4 | 0.13 | 8* | i | 84* | 0.47 | 107%* | 122%*
O=C(Nc1ccc(Cl)cc1)NC1CCCCC1Cc1ccco1 (stereo not drawn) | i | i | -9 | -0.74 | 8* | i | 126* | 0.44 | 77%* | 102%* | KCNQ1 APC inh=+
Cc1ccc(N(CCCCN2C(=O)c3ccccc3C2=O)C(=O)c2ccc(Cl)s2)cc1 | i | i | -12 | -1.3 | 9* | i | 78* | 0.49 | 71%* | 34%*
CC(C)(C)c1csc(N/N=C/c2cccnc2)n1 | i | i | -20 | -0.71 | i | i | nt | nt | nt | nt
COc1ccc(S(=O)(=O)Nc2ccccc2C(=O)Nc2nc(-c3ccc(F)cc3)cs2)cc1OC | i | i | -20 | -0.82 | 9* | i | 166* | 0.32* | 89%* | +
COc1cccc(NC(=O)CN2C(=O)CSc3nc(C)cc(C)c32)c1 | i | i | -5 | 0.51 | i | i | nt | nt | nt | nt
COc1ccc(NC(=O)c2cc(-c3cc(C)cc(C)c3O)n[nH]2)cc1Cl | -9.2* | i | -8 | 1.6 | 8* | i | 168* | 0.27* | 114%* | +
CCCCNc1cc(C)nc(NCc2ccccc2)n1 | i | i | -20 | -12* | 10* | i | 96* | 0.39 | i | 77%* | KCNQ1 APC inh=+
COc1ccc(C(=O)NCCS(=O)(=O)N(C)Cc2ccccc2)cc1 | i | i | -8 | 2 | i | i | nt | nt | nt | nt
COc1ccc(CNC(=O)C(C)n2ccc3cc(S(=O)(=O)N4CCCCCC4)ccc32)cc1 (stereo not drawn) | i | i | -9 | -0.36 | i | i | nt | nt | nt | nt
N#C/C(=C\c1ccccc1[N+](=O)[O-])C(=O)NC1CCCCC1 | i | i | -13 | 0.03 | i | i | nt | nt | nt | nt
COc1cc(OC)cc(C(=O)NCC2CCCN(Cc3cccc(C(C)=O)c3)C2)c1 (stereo not drawn) | i | i | -10 | 1.8 | i | i | nt | nt | nt | nt
Cc1cccc(Cn2c(C(C)(C)C)cc3cccnc32)c1 | i | i | -10 | -5.1* | 8* | i | 64* | 0.45 | 67%* | i
O=C(CCSc1ccccc1)N1CCN(c2ccccc2)CC1 | i | i | -12 | 2.4 | 7* | i | 26* | 0.47 | i | 64%*
Cn1c(=O)[nH]c(=O)c2c1nc(N1CCOCC1)n2CCSc1nc2ccccc2[nH]1 | i | i | -1 | 1.6 | i | i | nt | nt | nt | nt
Cc1c(F)cccc1NC(=O)c1ccc2c(c1)CCN2S(C)(=O)=O | i | i | 2 | -1.5 | i | i | nt | nt | nt | nt
COC(=O)C1=C(C)OC(N)=C(C#N)C1c1ccccc1 (stereo not drawn) | i | i | -1 | -1.6 | i | i | nt | nt | nt | nt
COc1ccc(C)cc1NC(=O)CSc1nc2ccccc2nc1N1CC(C)OC(C)C1 (stereo not drawn) | i | i | -9 | 1.6 | 7* | i | 105* | 0.44 | 95%* | 121%* | KCNQ1 APC inh=i
Cc1onc(-c2ccccc2)c1C(=O)Oc1cccnc1 | i | i | -16 | 1.3 | i | i | nt | nt | nt | nt
COc1ccc(C(=O)NNC(=O)CSc2nnc(C3CC3)n2C)cc1 | i | i | -4 | -1.2 | i | i | nt | nt | nt | nt
CCC1(CC)Cc2ccccc2-c2nc(-c3ccccc3)oc(=O)c21 | i | i | -12 | 0.09 | 7* | i | 60* | 0.45 | 103%* | 91%*
SMILES | KCNK3 inh | KCNK9 block | hERG rescue | Kir21 inh | KCNQ1 inh | KCNQ1 pot | KCNQ1 inh valid | CHO Tl flux | KCNQ2 inh | KCNQ1 KCNE1 spec | others
Cc1ccc(C)c(NC(=S)N/N=C2\CCc3ccccc32)c1 | i | i | -8 | -0.68 | i | i | nt | nt | nt | nt
CCOC(=O)c1cc(C#N)c(Oc2ccccc2)nc1-c1ccccc1 | i | i | -3 | -0.2 | 7* | i | 88* | 0.33* | 112%* | 96%*
CCCSc1nc2c3c(sc2c(=O)[nH]1)CC(C)(CC)OC3 (stereo not drawn) | i | i | -4 | -0.47 | i | i | nt | nt | nt | nt
CCSc1nc(C(F)(F)F)cc(=O)n1-c1ccccc1 | i | i | -15 | -2.8 | i | i | nt | nt | nt | nt
COc1cc(CNc2ncnc3c2[nH]c2ccc(C)cc23)cc(OC)c1 | i | i | -13 | 0.16 | i | i | nt | nt | nt | nt
Cc1nc2cc(NCc3cc([N+](=O)[O-])ccc3O)ccc2n1Cc1ccccc1 | i | i | -12 | -1.1 | i | i | nt | nt | nt | nt
O=C(NC(=S)Nc1ccccc1N1CCN(C(=O)c2ccccc2)CC1)c1ccccc1F | i | i | -14 | 0.03 | 10* | i | 84* | 0.38 | 110%* | 112%*
CC(C)Cn1c(=O)c(C(=O)Nc2ccccc2S(N)(=O)=O)c(O)c2ccccc21 | i | i | -9 | -0.34 | 8* | i | 118* | 0.41 | 63%* | 148%*
O=C(N/C=C/c1ccccc1)Nc1ccc(Cl)cc1 | i | i | -5 | -0.19 | 7* | i | 62* | 0.48 | 64%* | i
Cc1ccc(F)cc1NCC(=O)Nc1ccc(Br)cc1 | i | i | -17 | -0.19 | 8* | i | 70* | 0.49 | 99%* | 78%*

Screening data (PubChem BioAssay)
